Source: PubChem (several laboratories)
This is a sample that favours compounds with a hit; in the whole collection about 6% have one here.
Jurkat tox 60K = cytotoxicity toward Jurkat cells; Jurkat E6.1 viability, ATP luminescence, 48 h; inhibition, % at 4 µM; actives 1.2% (n = 56,000); AID 463;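 active = inhibition above the mean inhibition of all tested compounds plus 3 SD, cut at about 28% in these data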
F-actin modifier = modifiers of cytoskeleton assembly; actives 0.18% (n = 91,000); inhibition, % at 2 µM; AID 836; HUVEC TNFa F-actin phalloidin imaging, high content;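 active = inhibition above the batch mean plus 3 SD and confirmed as a hit by visual image inspection, cut at about 30% in these data, passing the limit was not always enough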
H69AR growth 86K = growth inhibitors of human H69AR lung tumor cells; AID 598; viability, % at 10 µM; actives 6% (n = 85,000); H69AR lung tumor viability, ATP luminescence, 72 h; hits give low values;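 active = viability at or below 40%; inactive = viability above 40%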;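 also: multidrug resistant small cell line overexpressing MRP-1 efflux transporter; 100% = mean luminescence of untreated control wells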
Lung fibro prol = blocks proliferation of human lung fibroblasts; AID 719; LL 47 human lung fibroblast viability, ATP luminescence; hits give low values; actives 1.1% (n = 85,000); viability, % at 10 µM;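 active = viability at or below 50% in the single dose screen; inactive = viability above 50%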;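 also: compound exposure lasted 72 h before the ATP readout; 100% = median luminescence of untreated cell-only wells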
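Test system: LL 47 human lung fibroblasts; Quantity: 1,150 cells/well; Buffer or medium: IMEM plus 15% FBS; Dosing: tenfold compound dosing solution, DMSO at 0.1%; Timing: overnight cell rest, 72 h compound treatment at 37 °C; Detection: ATP-based CellTiter-Glo luminescent readout; Read-out basis: viability percentage against median untreated-cell control; Controls: cell-only wells, no compound.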
HUVEC prolif 384 = human endothelial cell proliferation inhibition | HUVEC proliferation, CellTiter-Glo luminescence, 72 h; hits give low values | viability, % at 10 µM (by protocol) | actives 1.1% (n = 86,000);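 active = viability at or below 30%; inactive = viability above 30%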;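 also: 100% = median luminescence of DMSO-only cell control wells on each plate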
PTK2B oligo ant = Pyk2 (human) oligomerization antagonism | Q293 cells, Pyk2 FERM NanoBiT luminescence; hits give low values | AID 1347419 | Q14289 | z-score (the deposit names both 25 µM and 10 µM) | actives 0.83% (n = 99,000);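 active = Z-score of -3 or lower, scaled per plate to the spread of control and sample wells; inactive = z-score above -3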;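 also: negative z-score means lost luminescence so less FERM oligomerization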
Starred values were filed as active, the others as inactive; / = not tested or not shown.

SMILES	Jurkat tox 60K	F-actin modifier	H69AR growth 86K	Lung fibro prol	HUVEC prolif 384	PTK2B oligo ant
Cc1n[nH]c(C)c1CCN	-1.6	-9.1	100.8	106.4	101.6	2.64
CCC(=Nc1ccc(OC)cc1OC)c1c(O)n(C2CCCCC2)c(=O)[nH]c1=O	7.3	-16.9	78.2	103.4	78.8	-3.4*
CCCNC(=O)c1c(N)n(Cc2ccc3c(c2)OCO3)c2nc3ccccc3nc12	-2.5	-0.7	/	/	/	-1.7
Clc1ccc(COC(Cn2ccnc2)c2ccc(Cl)cc2Cl)cc1 (stereo not given)	/	/	26.2*	78.0	9.2*	/
NC1=Nc2ccccc2Oc2ccccc21	/	-5.5	/	/	/	-0.59
CN1CCN(CCC(=O)OC2CC3CCC(C2)N3C)CC1 (stereo not given)	/	-3.7	95.7	115.0	100.0	0.85
CC(=O)c1ccc2c(c1)C1C(Cl)C(Sc3ccccc3[N+](=O)[O-])CC1C(c1ccccc1[N+](=O)[O-])N2 (stereo not given)	/	-65.5	70.3	89.2	74.1	-3.44*
CN1/C(=C\C=C\C2=[N+](C)c3ccc4ccccc4c3C2(C)C)C(C)(C)c2ccccc21	/	14.3	0.1*	1.6*	2.0*	/
CCC(=NCCCN(CC)CC)c1c(O)n(C2CCCCC2)c(=O)[nH]c1=O	-1.1	3.0	87.6	93.4	95.1	0.34
C=CCC1(CN2CCCC2=O)C(=O)NC(=O)NC1=O	/	0.6	97.9	105.6	91.5	0.2
COC(=O)C(O)(c1c(C)[nH]c2ccccc12)C(F)(F)F (stereo not given)	/	-24.6	84.7	89.9	90.2	-0.18
CCN1CCN(Cc2cc(Br)cc(Br)c2O)CC1	/	-9.5	71.7	92.1	91.6	-0.26
CN1C(=O)C(=Cc2ccccc2Oc2ccc(Cl)cc2)C(=O)N(C)C1=O	/	24.1	/	/	/	-3.92*
CCC(=NCc1ccco1)c1c(O)n(C2CCCCC2)c(=O)[nH]c1=O	-2.8	4.9	31.9*	99.3	102.0	-0.25
O=C1NC(=S)N(c2ccc(Cl)cc2)C(=O)/C1=C/N1CCN(C(=O)c2ccco2)CC1	/	20.4	/	/	/	0.43
CCC(=NCc1cccnc1)c1c(O)n(C2CCCCC2)c(=O)[nH]c1=O	7.2	27.8	73.0	94.3	97.8	-3.52*
COc1ccccc1N=Cc1c(O)n(C)c(=O)n(C)c1=O	-0.7	-9.4	1.3*	93.3	97.4	1.32
CC(C)CNC(=O)c1c(N)n(Cc2ccc3c(c2)OCO3)c2nc3ccccc3nc12	/	-0.8	25.9*	87.5	49.0	-1.92
C[C@H]1CCC[C@@H](O)CCC/C=C/c2cc(O)cc(O)c2C(=O)O1	/	-9.4	6.5*	69.5	34.3	-2.29
CSCCC(N=Cc1c(O)n(-c2ccc(Cl)cc2)c(=O)[nH]c1=O)C(=O)OC(C)(C)C (stereo not given)	/	-9.8	95.5	95.1	96.1	0.16
CN(C)c1ccc(C(=O)c2ccc(N(C)C)cc2)cc1	/	-18.0	15.7*	55.0	41.1	-1.03
COc1ccc(C2NCc3ccc4c(c3-n3cccc32)OCO4)cc1O (stereo not given)	77.9*	-3.4	29.3*	51.9	43.4	/
O=C(c1cc2ccccn2n1)N1CCC2(CC1)OCCO2	/	-31.8	87.7	107.2	101.3	1.45
CN1C[C@H](CNC(=O)OCc2ccccc2)C[C@@H]2c3cccc4c3c(cn4C)C[C@H]21	/	/	1.7*	75.5	3.9*	/
Cc1[nH]c2c(C(F)(F)F)cccc2c1CCN	52.6*	/	17.7*	70.5	82.7	-0.01
SMILES	Jurkat tox 60K	F-actin modifier	H69AR growth 86K	Lung fibro prol	HUVEC prolif 384	PTK2B oligo ant
O=c1[nH]c(=O)n(Cc2ccccc2)c(O)c1C=NCCN1CCOCC1	/	/	109.3	99.4	99.4	0.09
COCCNC(=O)c1c(N)n(CCC(C)C)c2nc3ccccc3nc12	/	-27.5	14.9*	101.8	70.6	-2.09
CC(C)CCNC(=O)c1c(N)n(Cc2ccc3c(c2)OCO3)c2nc3ccccc3nc12	/	13.1	6.1*	66.9	14.8*	-1.45
Clc1ccc(CSC(Cn2ccnc2)c2ccc(Cl)cc2Cl)cc1 (stereo not given)	/	/	9.2*	84.9	65.9	/
CCCCn1c(O)c(/C(CC)=N/N2CCCCC2c2cccnc2)c(=O)[nH]c1=S (stereo not given)	/	/	/	/	/	-2.54
O=C1NC(=O)C(=Cc2cn(CCOc3ccc4c(c3)OCO4)c3ccccc23)C(=O)N1	/	-8.0	77.7	48.4*	52.7	-1.99
O=C(c1ccc2c(c1)ncn2C1CCCCC1)N1CCC2(CC1)OCCO2	54.2*	-27.1	17.1*	75.0	60.2	/
CC(C)n1cc(C(=O)N(CC(=O)NC(C)(C)C)Cc2ccccc2)cn1	/	/	99.2	93.0	100.0	0.6
CC(=NCc1cccnc1)c1c(O)n(C2CCCCC2)c(=O)[nH]c1=O	-1.8	19.3	88.3	99.3	107.7	-1.85
O=C(NC[P+](=O)O)OCc1ccccc1	-1.2	45.9	87.5	102.3	93.2	0.42
C[C@H]1CCC[C@H](O)CCCCCc2cc(O)cc(O)c2C(=O)O1	2.6	35.5	32.0*	85.2	46.8	/
